This note sets out measurements from the M2OR odorant receptor database.

Molecules are shown by their SMILES.
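Note: active if original authors judged signal statistically different from baseline.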

This assay has as its target T1, UniProt Q8VGV7.
T1 sequence (whole entry): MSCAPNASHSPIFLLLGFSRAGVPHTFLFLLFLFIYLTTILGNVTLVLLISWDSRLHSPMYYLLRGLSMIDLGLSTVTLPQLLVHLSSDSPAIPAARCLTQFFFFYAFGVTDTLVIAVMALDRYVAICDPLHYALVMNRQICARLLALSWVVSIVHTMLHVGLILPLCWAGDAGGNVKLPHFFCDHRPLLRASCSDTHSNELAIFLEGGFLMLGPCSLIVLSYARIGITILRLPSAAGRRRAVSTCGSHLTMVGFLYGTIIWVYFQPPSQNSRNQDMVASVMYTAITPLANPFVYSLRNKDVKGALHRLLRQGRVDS
To be noted: stereoisomer not certain. The essentials: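 Transient luciferase assays in mammalian cell lines were common, though methods varied by source. The values come from published papers and their supplementary material, with extra details from the original authors when needed. Responsive refers to a measured signal the original authors judged statistically different from baseline, and non-responsive (inactive) to the remainder.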
As for `CCCCCCCCC(=O)O`, the “odorant receptor agonist call” value was “inactive”. With `CCCCC(=O)O` the entry was “inactive”. In the case of `CC(C)=CCCC(C)CCO` (configuration not stated), the “odorant receptor agonist call” value was “inactive”. With `CCCCCCCCCO` the entry was “inactive”. `CCCCCCCC(C)=O`: the “odorant receptor agonist call” value was “inactive”. `O=C1Cc2ccccc2O1`: the “odorant receptor agonist call” value was “inactive”. Turning to `CCCC(=O)C(C)=O`, the “odorant receptor agonist call” value was “inactive”. In the case of `CC(=O)OCC=C(C)C`, the “odorant receptor agonist call” value is “inactive”.

Regarding `CCCCCC=O`, the “odorant receptor agonist call” value is “inactive”. With `CC(=O)Oc1ccccc1` the entry was “inactive”; with `COc1cc(C(=O)O)ccc1O`, “inactive”. On to `CCCCCC(=O)CC`, for which the “odorant receptor agonist call” value is “inactive”.

For `CCCCCCCCCS`, the “odorant receptor agonist call” value is “inactive”.

With `CCCCCCO`, the “odorant receptor agonist call” value is “inactive”.

Turning to `CCOC(=O)C(C)C`, the “odorant receptor agonist call” value is “inactive”.

Regarding `c1ccccc1`, the “odorant receptor agonist call” value was “inactive”. With `CCCCCCOC(C)=O` the entry was “inactive”.

As for `CCC(=O)O`, the “odorant receptor agonist call” value is “inactive”. Under `CCCCCCCCS` stands “inactive”; under `C=C(C)C1CCC(C)C(=O)C1` (configuration not stated), “inactive”. With `O=C(c1ccccc1)c1ccccc1` the entry was “inactive”; with `CCCCC(=O)CC`, “inactive”; with `CCCCC(C)=O`, “inactive”. Consider `CCCCCCCCCC(=O)[O-].[H+]`, for which the “odorant receptor agonist call” value is “inactive”. With `CCCCOC=O`, the “odorant receptor agonist call” value was “inactive”. Under `CCCCCCCCCCO` stands “inactive”; under `CCCCCCCCO`, “inactive”.

For `CCCCCC1=C(C)CCC1=O`, the “odorant receptor agonist call” value was “inactive”. With `C=CCOC(=O)CCCCCC` the entry was “inactive”; with `CCCCCCCO`, “inactive”; with `CC(C)=CCCC(C)=CCO`, “inactive”. For `CCC(=O)C(=O)CC`, the “odorant receptor agonist call” value was “inactive”.
